Tests used:
[1] = tested on: Human immunodeficiency virus 1; test: Antiviral activity against wild type HIV1 NL4-3 in MT4 cells after 5 days by MTT method; assay type: functional, organism-based; details: Human immunodeficiency virus 1, NL4-3, MT4, 120 h
In short: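 MT-4 lymphoid cells, infected with HIV-1 or mock-infected (for cytotoxicity), held with a range of drug concentrations; viable cells scored at day 5 post-infection by tetrazolium (MTT) colorimetry.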

[2] = tested on: Human immunodeficiency virus type 1 reverse transcriptase (Human immunodeficiency virus 1), Q72547 [Y181I]; test: Antiviral activity against HIV1 reverse transcriptase Y181I mutant
[3] = target: Human immunodeficiency virus type 1 reverse transcriptase (Human immunodeficiency virus 1) (UniProt Q72547); test: Antiviral activity against wild type HIV1 reverse transcriptase
[4] = tested on: Human immunodeficiency virus 1; test: Antiviral activity against HIV1 with reverse transcriptase Y188L mutation in MT4 cells after 5 days by MTT method; assay type: functional, organism-based; details: Human immunodeficiency virus 1, MT4, 120 h
In short: (§1)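 MT-4 cells from the NIH AIDS Reagent Program were infected with mutant HIV-1 (K103N or Y188L, from the MRC Centralised Facility) in the presence of graded drug concentrations. Mock-infected cells were used for cytotoxicity. Viable cells were counted by MTT colorimetry at day 5 post-infection.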

[5] = tested on: Human immunodeficiency virus 1; test: Antiviral activity against HIV1 with reverse transcriptase Y181C mutation in MT4 cells after 5 days by MTT method; assay type: functional, organism-based; details: Human immunodeficiency virus 1, MT4, 120 h
[6] = tested on: Human immunodeficiency virus 1; test: Antiviral activity against HIV1 with reverse transcriptase K103N mutation in MT4 cells after 5 days by MTT method; assay type: functional, organism-based; details: Human immunodeficiency virus 1, MT4, 120 h; in short: as §1
[7] = tested on: Human immunodeficiency virus 1; test: Antiviral activity against HIV1 with reverse transcriptase IRLL98 mutation in MT4 cells after 5 days by MTT method relative to wild type NL4-3; assay type: functional
[8] = tested on: Human immunodeficiency virus 1 [K103N]; test: Antiviral activity against HIV1 reverse transcriptase K103N mutant

Row | SMILES | EC50 [1] | ID50 [2] | ID50 [3] | EC50 [4] | EC50 [5] | EC50 [6] | Fold change [7] | ID50 [8]
1 | CCc1c(Cc2c(F)cccc2F)nc(SCc2ccc(C#N)cc2)[nH]c1=O | 0.075 µM | > 20 µM | 0.17 µM | > 63 µM | 1.33 µM | 7.78 µM | 45.3 | 7.5 µM
2 | Cc1c(Cc2c(Cl)cccc2Cl)nc(SCC(=O)c2ccc(C#N)cc2)[nH]c1=O | 1.08 µM | > 20 µM | 0.2 µM | > 56.3 µM | 1.31 µM | 12.2 µM | 3.2 | > 20 µM
3 | Cc1cn([C@H]2C[C@H](N=[N+]=[N-])[C@@H](CO)O2)c(=O)[nH]c1=O [ZIDOVUDINE] | – | – | – | – | – | – | 3 | –
4 | COC(=O)c1ccc(CSc2nc(Cc3c(F)cccc3F)c(C)c(=O)[nH]2)cc1 | 0.142 µM | > 20 µM | 0.5 µM | > 34.1 µM | 1.35 µM | 11.2 µM | 6.9 | > 20 µM
5 | COc1ccc(CSc2nc(Cc3c(F)cccc3F)c(C)c(=O)[nH]2)cc1OC | 0.2 µM | > 20 µM | 0.5 µM | > 39.7 µM | 0.74 µM | 9.33 µM | 1.5 | > 20 µM
6 | COc1ccc(/C=C/CSc2nc(Cc3c(Cl)cccc3Cl)c(C)c(=O)[nH]2)cc1 | 0.015 µM | > 20 µM | 0.007 µM | > 0.96 µM | > 0.96 µM | > 0.96 µM | – | 9 µM
7 | Cc1c(Cc2c(F)cccc2F)nc(SCC#Cc2ccc([N+](=O)[O-])cc2)[nH]c1=O | 40.1 µM | > 20 µM | 0.416 µM | > 58.6 µM | > 58.6 µM | > 58.6 µM | – | > 20 µM
8 | CCc1c(Cc2c(Cl)cccc2Cl)nc(SCc2ccc(C#N)cc2)[nH]c1=O | 0.044 µM | > 20 µM | 0.1 µM | > 58.1 µM | 3.05 µM | 8.84 µM | 194 | > 20 µM
9 | CCCCc1ccc(CSc2nc(Cc3ccc(C#N)cc3)c(C)c(=O)[nH]2)cc1 | 4.57 µM | > 20 µM | > 20 µM | > 79.9 µM | > 79.9 µM | > 79.9 µM | – | > 20 µM
10 | CC(=O)Oc1ccc(CSc2nc(Cc3c(F)cccc3F)c(C)c(=O)[nH]2)cc1 | 22.9 µM | > 20 µM | 48 µM | > 60.1 µM | > 60.1 µM | > 60.1 µM | – | > 20 µM
11 | CCc1c(Cc2c(Cl)cccc2Cl)nc(SCCc2ccc(OC)cc2)[nH]c1=O | 0.0013 µM | > 20 µM | 0.07 µM | > 11.1 µM | 3.85 µM | 6.81 µM | – | > 20 µM
12 | COc1ccc(/C=C/CSc2nc(C(C)c3c(F)cccc3F)c(C)c(=O)[nH]2)cc1 (stereo not drawn) | 0.0002 µM | > 20 µM | 0.292 µM | 0.07 µM | 0.13 µM | 0.26 µM | – | 3.7 µM
13 | Cc1ccnc2c1NC(=O)c1cccnc1N2C1CC1 [NEVIRAPINE] | – | – | – | – | – | – | 144 | –
14 | COc1ccc(C#CCSc2nc(C(C)c3c(Cl)cccc3Cl)c(C)c(=O)[nH]2)cc1 (stereo not drawn) | 0.5 µM | > 20 µM | 0.005 µM | 24.8 µM | 33.5 µM | > 54.5 µM | – | > 20 µM
15 | COc1ccc(COCCSc2nc(Cc3c(Cl)cccc3Cl)c(C)c(=O)[nH]2)cc1 | 0.021 µM | > 20 µM | 0.063 µM | 1.72 µM | 3.01 µM | 3.44 µM | – | 56 µM
16 | CCc1c(C(C)c2c(F)cccc2F)nc(SCCOCc2ccc(OC)cc2)[nH]c1=O (stereo not drawn) | 3.89 µM | 0.27 µM | 0.741 µM | > 54.4 µM | > 54.4 µM | > 54.4 µM | – | > 20 µM
17 | CCc1c(C(C)c2c(F)cccc2F)nc(SC/C=C/c2ccc(OC)cc2)[nH]c1=O (stereo not drawn) | 0.0002 µM | > 20 µM | 0.016 µM | 0.63 µM | 0.7 µM | 1.02 µM | – | 0.4 µM
18 | Cc1c(Cc2c(F)cccc2F)nc(SCC(=O)c2ccc(Cl)cc2)[nH]c1=O | 3.76 µM | > 20 µM | 7.5 µM | > 59.5 µM | 3.69 µM | > 59.5 µM | – | > 20 µM
19 | Cc1c(Cc2c(Cl)cccc2Cl)nc(S/C=C/c2ccc(F)cc2)[nH]c1=O | > 59.4 µM | > 20 µM | > 20 µM | > 59.4 µM | > 59.4 µM | 11.9 µM | – | > 20 µM
20 | CCC(c1nc(SCc2ccc(OC)cc2)[nH]c(=O)c1C)c1c(F)cccc1F (stereo not drawn) | 0.0019 µM | > 20 µM | 0.047 µM | 1.46 µM | 5.02 µM | 6.13 µM | – | > 20 µM
21 | Cc1c(Cc2ccc(C#N)cc2)nc(SCc2ccc(C#N)cc2)[nH]c1=O | > 67.2 µM | > 20 µM | > 20 µM | > 67.2 µM | > 67.2 µM | > 67.2 µM | – | > 20 µM
22 | Cc1c(Cc2c(F)cccc2F)nc(SC/C=C/c2ccc([N+](=O)[O-])cc2)[nH]c1=O | 0.26 µM | > 20 µM | 11.9 µM | > 11.7 µM | > 11.7 µM | > 11.7 µM | – | > 20 µM
23 | Cc1c(Cc2c(F)cccc2F)nc(SCc2ccc3c(c2)OCO3)[nH]c1=O | 0.15 µM | > 20 µM | > 20 µM | > 62.2 µM | 1.32 µM | 10.2 µM | 1.8 | > 20 µM
24 | COc1ccc(COCCSc2nc(Cc3c(F)cccc3F)c(C)c(=O)[nH]2)cc1 | 1.2 µM | > 20 µM | 0.197 µM | > 55.9 µM | > 55.9 µM | > 55.9 µM | – | > 20 µM
25 | O=C1Nc2ccc(Cl)cc2C(C#CC2CC2)(C(F)(F)F)O1 (single isomer, unassigned) [EFAVIRENZ] | – | – | – | – | – | – | 300 | –

From ChEMBL document CHEMBL1138362, “Dihydro-alkylthio-benzyl-oxopyrimidines as inhibitors of reverse transcriptase: synthesis and rationalization of the biological data on both wild-type enzyme and relevant clinical mutants” (J Med Chem, 2007)
